# Laboratory results published in ChEMBL document CHEMBL1128586, “Antihyperglycemic N-sulfonyl-1a,2,6,6a-tetrahydro-1H,4H- [1,3]dioxepino[5,6-b]azirines: synthesis, X-ray structure analysis, conformational behavior, quantitative structure-property relationships, and quantitative structure-activity relationships” (J Med Chem, 1995).
# Experiments:
# Type in all cases: functional
# [1] = test system: Mus musculus; test: Effect on blood glucose levels in healthy mice at subcutaneous dose of 20 mg/kg at 0 min
# Summary of the method: (§1)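 Healthy (nondiabetic) fasted animals: CBA mice (20-25 g) or Fischer rats (160-200 g), fasted 16 h before treatment. Single iv or sc dose given at zero time; drug dissolved in minimal DMSO, diluted with 0.9% saline. Tail-vein blood sampled over time; glucose measured by enzymatic-colorimetric kit, expressed as mmol/L whole blood; group sizes 6-12.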
# [2] = test system: Mus musculus; test: Effect on blood glucose levels in healthy mice at intravenous dose of 20 mg/kg at 60 min; summary of the method: as §1
# [3] = test system: Mus musculus; test: Effect on blood glucose levels in healthy mice at subcutaneous dose of 100 mg/kg at 60 min; summary of the method: as §1
# [4] = test system: Rattus norvegicus; test: Effect on blood glucose levels in healthy rat at subcutaneous dose of 20 mg/kg at 0 min; summary of the method: as §1
# [5] = test system: Mus musculus; test: Effect on blood glucose levels in healthy mice at intravenous dose of 5 mg/kg at 60 min; summary of the method: as §1
# [6] = test system: Mus musculus; test: Effect on blood glucose levels in healthy mice at intravenous dose of 20 mg/kg at 0 min; summary of the method: as §1
# [7] = test system: Mus musculus; test: Hypoglycemic effect of compound 1 hr after subcutaneous administration of 20 mg/kg dose in alloxanized mice and expressed as percent of initial blood glucose level
# Summary of the method: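 CBA mice of either sex, 20-25 g, made diabetic by single tail-vein alloxan monohydrate 65 mg/kg and tested 48 h later. Compound given sc at 20 mg/kg, dissolved in minimal DMSO and diluted with 0.9% saline. Tail-vein blood sampled before dosing and at 1 h. Glucose measured by enzymatic-colorimetric kit and expressed as percent of the initial sample.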
# [8] = test system: Mus musculus; test: Effect on blood glucose levels in healthy mice at subcutaneous dose of 100 mg/kg at 120 min; summary of the method: as §1
# [9] = test system: Mus musculus; test: Effect on blood glucose levels in healthy mice at intravenous dose of 5 mg/kg at 0 min; summary of the method: as §1
# [10] = test system: Mus musculus; test: Effect on blood glucose levels in healthy mice at subcutaneous dose of 20 mg/kg at 120 min; summary of the method: as §1
# [11] = test system: Mus musculus; test: Hypoglycemic effect of compound 1 hr after subcutaneous administration of a 20 mg/kg dose in alloxanized mice and expressed as hypoglycemic activity ratio (hAR) taking metformin as standard
# Summary of the method: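 Alloxan-diabetic CBA mice (65 mg/kg iv alloxan, used after 48 h) received 20 mg/kg sc in DMSO/saline. Glucose was measured enzymatically in tail-vein blood and expressed as %BGL at 1 h. HAR = (100 − %BGL of compound)/(100 − %BGL of metformin), with metformin tested at the same dose and route.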
# [12] = test system: Rattus norvegicus; test: Effect on blood glucose levels in healthy rat at subcutaneous dose of 20 mg/kg at 60 min; summary of the method: as §1
# [13] = test system: Mus musculus; test: Effect on blood glucose levels in healthy mice at intravenous dose of 5 mg/kg at 40 min; summary of the method: as §1
# [14] = test system: Mus musculus; test: Effect on blood glucose levels in healthy mice at subcutaneous dose of 100 mg/kg at 0 min; summary of the method: as §1
# [15] = test system: Mus musculus; test: Effect on blood glucose levels in healthy mice at intravenous dose of 20 mg/kg at 40 min; summary of the method: as §1
# [16] = test system: Mus musculus; test: Effect on blood glucose levels in healthy mice at subcutaneous dose of 20 mg/kg at 60 min; summary of the method: as §1
SMILES,BGL [7],HAR [11],further results
CC(=O)Nc1ccc(S(=O)(=O)N2[C@@H]3COCOC[C@@H]32)cc1 (stereo partly specified),37%,4.5,Blood glucose [1]: 12.43 mM (l of whole blood)-1; Blood glucose [2]: 8.82 mM (l of whole blood)-1; Blood glucose [3]: 12.09 mM (l of whole blood)-1; Blood glucose [4]: 5.52 mM (l of whole blood)-1; Blood glucose [5]: 8.72 mM (l of whole blood)-1; Blood glucose [6]: 8.83 mM (l of whole blood)-1; Blood glucose [8]: 13.17 mM (l of whole blood)-1; Blood glucose [9]: 8.35 mM (l of whole blood)-1; Blood glucose [10]: 13.15 mM (l of whole blood)-1; Blood glucose [12]: 5.44 mM (l of whole blood)-1; Blood glucose [13]: 8.61 mM (l of whole blood)-1; Blood glucose [14]: 11.72 mM (l of whole blood)-1; Blood glucose [15]: 9.3 mM (l of whole blood)-1; Blood glucose [16]: 14.41 mM (l of whole blood)-1
Cc1ccc(S(=O)(=O)N2[C@@H]3COCOC[C@@H]32)cc1 (stereo partly specified),94%,0.42,
O=S(=O)(c1ccc(Br)cc1)N1[C@@H]2COCOC[C@@H]21 (stereo partly specified),107%,-0.5,
O=S(=O)(c1ccccc1)N1[C@@H]2COCOC[C@@H]21 (stereo partly specified),53%,3.36,
CC(=O)Nc1ccc(S(=O)(=O)N2[C@@H]3CO[C@H](C(C)C)OC[C@@H]32)cc1 (stereo partly specified),84.8%,1.08,
CC(=O)Nc1ccc(S(=O)(=O)N2[C@@H]3CO[C@@H](C(C)C)OC[C@@H]32)cc1 (stereo partly specified),85%,1.07,
CC(C)[C@@H]1OC[C@@H]2[C@H](CO1)N2S(=O)(=O)c1ccc([N+](=O)[O-])cc1 (stereo partly specified),78%,1.57,
O=S(=O)(c1ccc(F)cc1)N1[C@@H]2COCOC[C@@H]21 (stereo partly specified),76%,1.71,
COc1ccc(S(=O)(=O)N2[C@@H]3COCOC[C@@H]32)cc1 (stereo partly specified),78%,1.57,
O=S(=O)(c1ccc(Cl)cc1)N1[C@@H]2COCOC[C@@H]21 (stereo partly specified),77%,1.64,
CN(C)C(=N)NC(=N)N [METFORMIN],86%,1,
